Test results: ChEMBL document CHEMBL1134470, “Synthesis, photophysical properties, tumor uptake, and preliminary in vivo photosensitizing efficacy of a homologous series of 3-(1'-alkyloxy)ethyl-3-devinylpurpurin-18-N-alkylimides with variable lipophilicity” (J Med Chem, 2001)

How the values were obtained:
[1] = test system: Mus musculus; assay: Tumor uptake in C3H mice bearing RIF tumors, determined by in vivo reflectance spectroscopy following 5.0 umol/kg administration.; assay type: functional
In short: (§1)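 Photosensitizer given iv at 5.0 µmol/kg to C3H mice bearing RIF tumors, anesthetized with ketamine xylazine ip. Scattered-light spectrum from tissue was recorded before and after injection. The in vivo drug absorption was taken as the ratio of post- to pre-injection spectra. Tumor and skin were compared at 24 h postinjection.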

[2] = Tumor and skin uptake ratio of the compound; assay type: functional
In short: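 C3H mice bearing RIF tumors, anesthetized with ketamine xylazine ip; photosensitizer given iv at 5.0 µmol/kg. Uptake measured by in vivo reflectance spectroscopy: light scattered by tissue recorded before and after injection, and drug absorption taken as the postinjection/preinjection spectral ratio. Tumor versus skin uptake compared at 24 h postinjection.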

[3] = test system: Mus musculus; assay: Skin uptake in C3H mice bearing RIF tumors, determined by in vivo reflectance spectroscopy following 5.0 umol/kg administration.; assay type: functional; in short: as §1
[4] = Partition coefficient (logP); assay type: physicochemical; details: octanol/water

| Compound | Tumor uptake [1] | Ratio [2] | Skin uptake [3] | logP ([4]; read-out: logP) | logP [4] |
| --- | --- | --- | --- | --- | --- |
| CCCOC(C)C1=C(C)c2cc3nc(c4c5[nH]c(cc6[nH]c(cc1n2)c(C)c6CC)c(C)c5C(=O)N(CCC)C4=O)[C@@H](CCC(=O)OC)[C@@H]3C (stereo not given in full) | 10.5 µM | 2.19 | 4.8 µM | 7.26 |  |
| CCCCCCCCCOC(C)C1=C(C)c2cc3nc(c4c5[nH]c(cc6[nH]c(cc1n2)c(C)c6CC)c(C)c5C(=O)N(CCCCCC)C4=O)[C@@H](CCC(=O)OC)[C@@H]3C (stereo not given in full) | 10.7 µM | 3.02 | 3.54 µM |  | 11.85 |
| CCCCCCN1C(=O)c2c3nc(cc4nc(cc5[nH]c(cc6[nH]c2c(c6C)C1=O)c(CC)c5C)C(C(C)OCCC)=C4C)[C@@H](C)[C@@H]3CCC(=O)OC (stereo not given in full) | 13.8 µM | 2.19 | 6.29 µM | 8.79 |  |
| CCCCCCCCCCOC(C)C1=C(C)c2cc3nc(c4c5[nH]c(cc6[nH]c(cc1n2)c(C)c6CC)c(C)c5C(=O)N(CCCCCCCCCC)C4=O)[C@@H](CCC(=O)OC)[C@@H]3C (stereo not given in full) | 5.56 µM | 3.21 | 1.73 µM |  |  |
| CCCCCCCCCCCCN1C(=O)c2c3nc(cc4nc(cc5[nH]c(cc6[nH]c2c(c6C)C1=O)c(CC)c5C)C(C(C)OC)=C4C)[C@@H](C)[C@@H]3CCC(=O)OC (stereo not given in full) | 15.48 µM | 2.67 | 5.8 µM |  | 10.88 |
| CCCCCCCCCCCCOC(C)C1=C(C)c2cc3nc(c4c5[nH]c(cc6[nH]c(cc1n2)c(C)c6CC)c(C)c5C(=O)N(CCCCCCCCCCCC)C4=O)[C@@H](CCC(=O)OC)[C@@H]3C (stereo not given in full) | 5.04 µM | 1.87 | 2.7 µM |  |  |
| CCCCCCOC(C)C1=C(C)c2cc3nc(c4c5[nH]c(cc6[nH]c(cc1n2)c(C)c6CC)c(C)c5C(=O)N(C)C4=O)[C@@H](CCC(=O)OC)[C@@H]3C (stereo not given in full) | 6.42 µM | 3.61 | 1.78 µM | 7.67 |  |
| CCCCCCN1C(=O)c2c3nc(cc4nc(cc5[nH]c(cc6[nH]c2c(c6C)C1=O)c(CC)c5C)C(C(C)OC)=C4C)[C@@H](C)[C@@H]3CCC(=O)OC (stereo not given in full) | 10.1 µM | 2.24 | 4.5 µM | 7.82 |  |
| CCCCCCCCCCN1C(=O)c2c3nc(cc4nc(cc5[nH]c(cc6[nH]c2c(c6C)C1=O)c(CC)c5C)C(C(C)OCCCCCC)=C4C)[C@@H](C)[C@@H]3CCC(=O)OC (stereo not given in full) | 5.18 µM | 2.88 | 1.8 µM |  |  |
| CCCCCCOC(C)C1=C(C)c2cc3nc(c4c5[nH]c(cc6[nH]c(cc1n2)c(C)c6CC)c(C)c5C(=O)N(CCCCCC)C4=O)[C@@H](CCC(=O)OC)[C@@H]3C (stereo not given in full) | 7.3 µM | 3.17 | 2.3 µM |  | 10.32 |
| CCCCCCCN1C(=O)c2c3nc(cc4nc(cc5[nH]c(cc6[nH]c2c(c6C)C1=O)c(CC)c5C)C(C(C)OCCCCCC)=C4C)[C@@H](C)[C@@H]3CCC(=O)OC (stereo not given in full) | 8.04 µM | 2.73 | 2.95 µM |  | 10.83 |
| CCCCCCCCCCN1C(=O)c2c3nc(cc4nc(cc5[nH]c(cc6[nH]c2c(c6C)C1=O)c(CC)c5C)C(C(C)OCCC)=C4C)[C@@H](C)[C@@H]3CCC(=O)OC (stereo not given in full) | 11.5 µM | 1.89 | 6.09 µM |  | 10.83 |
| CCCCCCOC(C)C1=C(C)c2cc3nc(c4c5[nH]c(cc6[nH]c(cc1n2)c(C)c6CC)c(C)c5C(=O)N(CCC)C4=O)[C@@H](CCC(=O)OC)[C@@H]3C (stereo not given in full) | 4.95 µM | 3.34 | 1.48 µM | 8.79 |  |
| CCc1c(C)c2cc3[nH]c(cc4nc(c5c6nc(cc1[nH]2)C(C)=C6C(=O)N(C)C5=O)[C@@H](CCC(=O)OC)[C@@H]4C)c(C)c3C(C)OC (stereo not given in full) | 0.3 µM | 2.87 | 0.1 µM | 5.32 |  |
| CCCCCCCCCCCCN1C(=O)c2c3nc(cc4nc(cc5[nH]c(cc6[nH]c2c(c6C)C1=O)c(CC)c5C)C(C(C)OCCCCCC)=C4C)[C@@H](C)[C@@H]3CCC(=O)OC (stereo not given in full) | 4.77 µM | 2.39 | 2 µM |  |  |
| CCCCCCCCCCCCOC(C)C1=C(C)c2cc3nc(c4c5[nH]c(cc6[nH]c(cc1n2)c(C)c6CC)c(C)c5C(=O)N(C)C4=O)[C@@H](CCC(=O)OC)[C@@H]3C (stereo not given in full) | 6.21 µM | 3.57 | 1.74 µM |  | 10.73 |
| CCCCCCCCCCCCOC(C)C1=C(C)c2cc3nc(c4c5[nH]c(cc6[nH]c(cc1n2)c(C)c6CC)c(C)c5C(=O)N(CCCCCC)C4=O)[C@@H](CCC(=O)OC)[C@@H]3C (stereo not given in full) | 9.4 µM | 2.19 | 4.3 µM |  |  |
| CCCCCCCOC(C)C1=C(C)c2cc3nc(c4c5[nH]c(cc6[nH]c(cc1n2)c(C)c6CC)c(C)c5C(=O)N(CCCCCC)C4=O)[C@@H](CCC(=O)OC)[C@@H]3C (stereo not given in full) | 8.2 µM | 3.15 | 2.6 µM |  |  |
| CCCCCCCCCCOC(C)C1=C(C)c2cc3nc(c4c5[nH]c(cc6[nH]c(cc1n2)c(C)c6CC)c(C)c5C(=O)N(CCC)C4=O)[C@@H](CCC(=O)OC)[C@@H]3C (stereo not given in full) | 10.26 µM | 2.4 | 4.28 µM |  | 10.68 |
